Rows were chosen to be rich in hits. Some 2.3% of all compounds tested hit in one or more screens of this group.
DNMT1 block: inhibitors of human DNMT1. inhibition (reported as % activation of signal), % at 10 µM. hit rate 0.83% among 360,000. P26358. DNMT1 molecular beacon, Hinp1I cleavage, fluorescence. AID 588458; in the data active means inhibition above about 50%
LMPTP block: blocks human LMPTP phosphatase; recombinant LMPTP-A, OMFP fluorogenic substrate, fluorescence intensity; inhibition, % at 20 µM; hit rate 0.22% among 360,000;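 active means compounds that cut the enzyme signal by at least half of the control window in the single-dose screen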
Target sequence (P24666 whole entry, looked up): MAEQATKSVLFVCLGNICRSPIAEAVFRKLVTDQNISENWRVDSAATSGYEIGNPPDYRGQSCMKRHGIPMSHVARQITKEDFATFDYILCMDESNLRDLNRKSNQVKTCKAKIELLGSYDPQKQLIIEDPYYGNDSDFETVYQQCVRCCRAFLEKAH
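Buffer or medium: Bis-Tris pH 6.0, DTT, detergent; Assay system: LMPTP-A enzyme; Quantity: 0.625 nM enzyme; Detection: endpoint fluorescence intensity; Times: 50 min dark incubation at room temperature; Controls: substrate-only low control, DMSO enzyme-plus-substrate high control; Doses: single 20 µM dose; Read-out: percent inhibition versus substrate-only and uninhibited controls; Reagent: 400 µM OMFP.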
SUMO1-SIM PPI: alters human SUMO1 binding to SIM partners. P63165. SUMO1 binding to a labelled peptide, TR-FRET, 1 h. inhibition, % at 20 µM. hit rate 0.33% among 360,000; in the data active means inhibition above about 37%
Rpn11 inh: blocks the human proteasome subunit Rpn11; human 26S proteasome, Ub4-pepOG fluorescence polarization; 20S core pre-blocked with epoxomicin; AID 588493; inhibition, % at 20 µM; hit rate 0.59% among 360,000; O00487;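 active means inhibition at 20 µM, scaled to each plate's controls, above about 33%, limit read from the data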
Scp1 inh: inhibitors of human Scp-1 phosphatase. Q9GZU7. Recombinant Scp1, phosphopeptide, malachite green phosphate absorbance. inhibition, % at 20 µM. hit rate 0.88% among 340,000. AID 493091;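 active means inhibition above about 50% at 20 µM, limit read from the data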
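Material: truncated SCP-1 phosphatase (76-261aa) / Buffer or medium: 50 mM Tris acetate pH 5.5, 0.005% Tween-20, 10 mM MgCl2 / Compound dosing: one concentration, 20 µM, with 1.0% DMSO / Incubation: 45 min room-temperature reaction, 5 min colour, 30 min stabiliser / Detection: colorimetric free-phosphate detection, absorbance 630 nm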
STEP block: inhibitors of human striatal-enriched phosphatase STEP; P54829; recombinant STEP, OMFP fluorogenic substrate, fluorescence; inhibition, % at 20 µM; hit rate 0.25% among 360,000; AID 588621;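 active means inhibition at 20 µM, scaled per plate between control wells, above about 37%, limit read from the data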
Target sequence (P54829 whole entry, looked up): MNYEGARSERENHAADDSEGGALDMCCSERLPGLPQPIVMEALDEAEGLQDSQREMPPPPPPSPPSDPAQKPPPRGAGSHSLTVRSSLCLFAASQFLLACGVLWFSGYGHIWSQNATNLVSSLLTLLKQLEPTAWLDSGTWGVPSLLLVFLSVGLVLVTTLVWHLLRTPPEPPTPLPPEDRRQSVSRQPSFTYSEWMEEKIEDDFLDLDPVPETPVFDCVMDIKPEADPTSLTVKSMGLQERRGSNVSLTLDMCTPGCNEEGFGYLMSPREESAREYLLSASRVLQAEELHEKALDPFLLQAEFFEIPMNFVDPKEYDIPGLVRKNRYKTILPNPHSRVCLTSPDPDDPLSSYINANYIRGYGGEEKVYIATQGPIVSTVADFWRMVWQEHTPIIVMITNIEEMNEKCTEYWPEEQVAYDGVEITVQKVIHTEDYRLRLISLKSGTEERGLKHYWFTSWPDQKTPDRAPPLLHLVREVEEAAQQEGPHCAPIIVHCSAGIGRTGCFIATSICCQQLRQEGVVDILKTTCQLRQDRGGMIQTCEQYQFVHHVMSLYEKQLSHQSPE
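material = STEP tyrosine phosphatase | reagent = fluorogenic phosphatase substrate OMFP at 25 µM final | doses = single compound dose of 20 µM, 1% DMSO final | schedule = 20 min reaction, room temperature, in the dark | measured by = fluorescence, 480/540 nm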
Rpn11 confirm: Rpn11 inhibition confirmation, single concentration. inhibition, % at 20 µM. hit rate 29% among 1,900. purified human 26S proteasome, Ub4-pepOG fluorescence polarization; proteasome pretreated with epoxomicin. shares compounds with Rpn11 inh
MMP-2 inh: counter-screen for RPN11 inhibitors: inhibition of human MMP-2 | hit rate 4% among 1,900 | recombinant MMP-2, FRET peptide cleavage fluorescence | inhibition, % at 20 µM | shares compounds with Rpn11 inh;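 further: human MMP-2 activated beforehand with APMA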
Thrombin inh: thrombin (bovine) inhibition counter-screen | shares compounds with Rpn11 inh | bovine thrombin cleavage of Ub4-pepOG, fluorescence polarization | inhibition, % at 20 µM | hit rate 13% among 1,900 | AID 602333;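 active means mean inhibition at least 40% at 20 µM, or signal 3 deviations below plate average, so some actives read negative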
Of the large screens only hits and unclear results are named; the others gave an inactive call (follow-up assays come after a bar, where shown). Unless noted, no stated cut-off is given here; in the data, active means inhibition above about 40%; inactive means the rest.

COC(=O)c1ccc(NC(=O)Cn2nc(-c3ccncc3)nc2SCC(=O)Nc2nccs2)cc1	Rpn11 inh 34 | Rpn11 confirm inactive | MMP-2 inh inactive | Thrombin inh inactive
CCOC(=O)c1cc2c(=Cc3ccc(N(C)C)cc3)c3ccccc3n2[n+]1C	Rpn11 inh 43 | Rpn11 confirm inactive | MMP-2 inh inactive | Thrombin inh inactive
CC1=CC(=C2N=C(c3ccccc3)OC2=O)C=C(C)O1	Rpn11 inh 51 | Rpn11 confirm 152 | MMP-2 inh inactive | Thrombin inh inactive
CC(=O)N[C@@H](Cc1c[nH]c2ccccc12)C(=O)OCc1cc(C(F)(F)F)cc(C(F)(F)F)c1	none
COc1cccc(N2[C@@H](CC(C)=O)c3ccccc3S2(=O)=O)c1	none
CCOC(=O)N1CCN(C(=O)c2nc3ccccc3s2)CC1	Rpn11 inh 111 | Rpn11 confirm inactive | MMP-2 inh inactive | Thrombin inh inactive
Brc1cccc(-c2nc3ccc(Br)cn3c2Cc2ccccc2)c1	Rpn11 inh 44 (no result: Scp1 inh) | Rpn11 confirm inactive | MMP-2 inh inactive | Thrombin inh inactive
CC1CCCC(NC(=O)CCS(=O)(=O)c2cc3c(cc2Cl)NC(=O)CO3)C1C (centres undefined)	Rpn11 inh 44 | Rpn11 confirm inactive | MMP-2 inh inactive | Thrombin inh inactive
C=CCN1C(=O)/C(=C2/Sc3ccc(OC)cc3N2C)SC1=Nc1cccc(O)c1	Rpn11 inh 67 | Rpn11 confirm inactive | MMP-2 inh inactive | Thrombin inh inactive
COc1ccc(CC2(C)OC(c3ccc(C)c([N+](=O)[O-])c3)=NN2C(C)=O)cc1 (centres undefined)	none
COc1ccccc1-c1noc2ncnc(Nc3ccc4c(c3)OCO4)c12	none
COc1cccc(/C=N/NC(=O)c2cc3cc([N+](=O)[O-])ccc3s2)c1O	DNMT1 block 99, LMPTP block 88, Rpn11 inh 62, STEP block 97 | Rpn11 confirm inactive | MMP-2 inh inactive | Thrombin inh inactive
Cc1ccc(NC(=O)c2ccc(OCc3c(C)noc3C)cc2)cc1C	none
CSc1sc(-c2nnc(SCC(=O)Nc3ccc(Cl)cc3)n2C)c2c1C=CCC2	Rpn11 inh 40 | Rpn11 confirm inactive | MMP-2 inh inactive | Thrombin inh inactive
CCN1CC(O)=C(c2nc3ccccc3s2)C1=N	Rpn11 inh 99 | Rpn11 confirm inactive | MMP-2 inh inactive | Thrombin inh inactive
O=C(O)C1Cc2ccccc2CN1C(=O)COc1ccc(Cl)cc1Cl (centres undefined)	none
NS(=O)(=O)c1ccc(CCNC(=O)c2ccc3ccccc3n2)cc1	none
Cc1ccccc1C(=O)/C=C1/SCC(=O)N1C	Rpn11 inh 71 | Rpn11 confirm 49 | MMP-2 inh inactive | Thrombin inh inactive
CCCCC(=O)N(Cc1ccc(F)cc1)C1CCS(=O)(=O)C1 (centres undefined)	Rpn11 inh 36 | Rpn11 confirm inactive | MMP-2 inh inactive | Thrombin inh inactive
Oc1[nH]c2ccccc2c1N=Nc1ccccc1	none
CN(C)CCCNc1nc2cc(-c3ccc4c(ccn4C)c3)sc2c(=O)n1C	Rpn11 inh 39 (no result: Scp1 inh) | Rpn11 confirm inactive | MMP-2 inh inactive | Thrombin inh inactive
COCCCn1c(N)c(-c2nc3ccccc3n2C)c2nc3ccccc3nc21	none
Cc1cccc(C(O)C(O)c2cccc(C)n2)n1 (centres undefined)	Rpn11 inh 99 | Rpn11 confirm inactive | MMP-2 inh inactive | Thrombin inh inactive
CCc1ccc(NC(=O)C2CCCN(S(=O)(=O)c3cccnc3)C2)cc1 (centres undefined)	none
CC(C)Oc1ccc(S(=O)(=O)N2CCOCC2)cc1NC(=O)CC1CCCC1	none
O=C(COc1ccc(Cl)cc1)Nc1cccc(S(=O)(=O)NC2=NCCCCC2)c1	none
COc1nc(N)c(S(=O)(=O)c2ccccc2)cc1C#N	Rpn11 inh 54 | Rpn11 confirm inactive | MMP-2 inh inactive | Thrombin inh inactive
CCOc1ccccc1C(=O)OCC(=O)Nc1cccc(S(=O)(=O)NC2=NCCCCC2)c1	none
COC(=O)c1cc(S(=O)(=O)N2CCCC2=O)c(Cl)cc1Cl	none
CC(=O)Nc1ccc(S(=O)(=O)Nc2cccc(-n3cnnn3)c2)cc1	none
COc1cc2sc3cc(NCC[C@@H]4CCCN4C)ccc3c(=O)c2cc1OC	Rpn11 inh 57 | Rpn11 confirm inactive | MMP-2 inh inactive | Thrombin inh inactive
Nc1c(C(=O)N/N=C/c2ccc(F)cc2)oc2nc(-c3ccccc3)cc(-c3ccco3)c12	Rpn11 inh 44 | Rpn11 confirm 94 | MMP-2 inh inactive | Thrombin inh inactive
COc1ccc(NC(=O)CN(C)S(=O)(=O)c2ccc(Cl)cc2)c([N+](=O)[O-])c1	Rpn11 inh 39 | Rpn11 confirm inactive | MMP-2 inh inactive | Thrombin inh inactive
COCCCn1c(=O)/c(=C/c2ccccc2OC(F)F)s/c1=C(\C#N)C(=O)NCCOC	Rpn11 inh 84 | Rpn11 confirm inactive | MMP-2 inh 47 | Thrombin inh inactive
Clc1cccc(-c2nc3ccc(Br)cn3c2Cc2ccccc2)c1	Rpn11 inh 50 (no result: Scp1 inh) | Rpn11 confirm inactive | MMP-2 inh inactive | Thrombin inh inactive
CN1/C(=C/C(=S)NC(=O)C2CCC2)C(C)(C)c2ccccc21	Rpn11 inh 54 | Rpn11 confirm inactive | MMP-2 inh inactive | Thrombin inh inactive
CC(=O)Nc1ccc(NC(=O)c2cc(-c3ccc(C)c(C)c3O)n[nH]2)cc1	none
Cc1ccccc1N=Cc1cc2c(cc1O)OC(N)=C(C#N)C2c1ccccc1 (centres undefined)	Rpn11 inh 66 | Rpn11 confirm 96 | MMP-2 inh inactive | Thrombin inh 93
CCOC(=O)C(=O)N(Nc1ccccc1C)c1ccccc1C	none
COc1ccc(NC(=O)c2sc3nc(C)cc(C)c3c2N)cc1	none
O=C(Nc1ccc(Cl)cc1)Nc1ccccc1Sc1ncc([N+](=O)[O-])s1	Rpn11 inh 44 | Rpn11 confirm inactive | MMP-2 inh inactive | Thrombin inh inactive
O=[N+]([O-])c1ccc(NN=C(Oc2ccccc2)c2ccc([N+](=O)[O-])cc2)cc1	Rpn11 inh 42 (no result: Scp1 inh) | Rpn11 confirm inactive | MMP-2 inh inactive | Thrombin inh inactive
Cc1cc(C(=O)N/N=C/c2ccco2)n[nH]1	none

Screening data from PubChem BioAssay.
